The text below walks through data of article PMC10720030 (ACS Omega, 2023).

Assay [1] addresses PIM-1 kinase (Homo sapiens, UniProt P11309). Description: PIM-1 kinase inhibitory assay. The settings on record: for % of kinase inhibition, PIM-1 kinase: concentration not given. It counts as biochemical.
Assay [2] concerns liver HepG2 cancer cells. Description: Cytotoxicity using the MTT assay, HepG2. Format: cell-based. The settings on record: for inhibition at 100 µM: read-out: % of cell inhibition ± SD at [100 μM], HepG2. The method in brief:
(§1)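 MTT viability; cells grown with 10% FBS and 1% penicillin–streptomycin, exposed next day to five concentrations (0.01, 0.1, 1, 10, 100) for 48 h. MTT dye added for 3 h, then viability calculated against untreated control. IC50 taken from dose–response curve; mean ± SD of three independent triplicates (n = 3).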

The subject of assay [3] is breast MCF-7 cancer cells. Description: Cytotoxicity using the MTT assay, MCF-7. As to conditions: for inhibition at 100 µM: read-out: % of cell inhibition ± SD at [100 μM], MCF7. It counts as cell-based. In outline:
as §1

Assay [4] concerns Solid Ehrlich carcinoma (SEC). Kind of assay: In vivo antitumor activity in SEC-bearing mice. Details: species or system Swiss albino mice. The settings on record: 5 mg/kg I.P.; for tumor weight: n = 6, SEC control 198.5 ± 10.6; for tumor volume: n = 6, SEC control 274.8 ± 16.6.
Assay [5] deals with MCF-10A normal cells. Description: Cytotoxicity using the MTT assay, MCF-10A. It counts as cell-based. The settings on record: Homo sapiens, read-out: IC50 ± SD, MCF-10A. The method in brief:
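Normal breast cells run in MTT viability assay. IC50 derived from dose–response curve; values are mean ± SD of three independent triplicate experiments (n = 3).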

The subject of assay [6] is MCF-7 cells. Description: Annexin V/PI staining flow cytometry. Format: cell-based. The settings on record: MCF-7, treated at IC50, 48 h.
The test system of assay [7] is MCF-7 cells. Description: DNA content-flow cytometry cell cycle analysis. Format: cell-based. As to conditions: MCF-7, treated at IC50, 48 h; control 29.12%.
Assay [8] deals with MCF-7 cells. Kind of assay: Autophagy evaluation using acridine orange flow cytometry. Format: cell-based. As to conditions: MCF-7, 48 h, control 32.8 × 10^3.
The subject of assay [9] is MCF-7 cells. Kind of assay: Wound-healing assay. Format: cell-based.
Assay [10] has as its system MCF-7. As to conditions: read-out: IC50 against MCF-7; cited from earlier work.
[11] abbreviates: Homo sapiens, MCF7, 48 h, read-out: IC50 ± SD, MCF7, MCF7, MTT, 48 h, n = 3.
[12] abbreviates: Homo sapiens, HepG2, 48 h, read-out: IC50 ± SD, HepG2, HepG2, MTT, 48 h, n = 3.
[13] abbreviates: read-out: IC50 ± SD, HepG2, HepG2, MTT, 48 h, n = 3.

The structures appear in SMILES notation. Several values for one entry are separate records, joined by “and”; a condition that tells them apart may be missing. Equal values may be shown once. Read-outs that look alike come from different tables or passages of the source.

Sequence of PIM-1 kinase (P11309 whole entry): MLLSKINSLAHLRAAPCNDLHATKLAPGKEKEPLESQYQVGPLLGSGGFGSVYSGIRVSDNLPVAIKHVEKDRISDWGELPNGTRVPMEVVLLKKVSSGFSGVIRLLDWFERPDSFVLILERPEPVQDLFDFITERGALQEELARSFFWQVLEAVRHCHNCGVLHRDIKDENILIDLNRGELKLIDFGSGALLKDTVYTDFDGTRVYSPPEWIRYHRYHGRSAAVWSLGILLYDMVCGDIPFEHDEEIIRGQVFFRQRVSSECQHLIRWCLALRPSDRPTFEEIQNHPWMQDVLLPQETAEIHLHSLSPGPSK

Regarding `COC(=O)CNC(=O)COc1nc(C)cc(C)c1C#N` [Compound 11, Methyl (2-((3-Cyano-4,6-dimethylpyridin-2-yl)oxy)acetyl)glycinate], the half-inhibitory concentration (IC50) in assay [1] is 42.3 ± 1.1 nM; in [3] (setting [11]), 730 ± 40 nM. For the same compound, in assay [1], the “% of kinase inhibition, PIM-1 kinase” value was found to be 90.1 ± 2.7%. Besides, the inhibition at 100 µM turned out to be 68.8 ± 1.6% in assay [2] (Homo sapiens, HepG2, 48 h) and 78.6 ± 2.3% in [3] (Homo sapiens, MCF7, 48 h).
In turn, `COc1cccc2c1C(=O)c1c(O)c3c(c(O)c1C2=O)C[C@@](O)(C(=O)CO)C[C@@H]3O[C@H]1C[C@H](N)[C@H](O)[C@H](C)O1` [doxorubicin, reference compound] displayed a tumor weight in assay [4] of 63.4 mg. Besides, the tumor volume in assay [4] worked out at 112.3 mm^3. Also, the inhibition at 100 µM in assay [2] (Homo sapiens, HepG2, 48 h) came out at 79.1 ± 2.3%; in assay [3] (Homo sapiens, MCF7, 48 h) it was 90.2 ± 2.1%. Also, the IC50 in assay [2] (setting [12]) was found to be 2480 ± 100 nM; in assay [5] it was 15800 ± 630 nM; in assay [3] (setting [11]), 2140 ± 100 nM.
`Cc1cc(C)c(C#N)c(OCc2n[nH]c(=S)o2)n1` [Compound 2, 4,6-Dimethyl-2-((5-thioxo-4,5-dihydro-1,3,4-oxadiazol-2-yl)methoxy)nicotinonitrile]: the inhibition at 100 µM stood at 43.5 ± 1.8% in assay [2] (Homo sapiens, HepG2, 48 h) and 41.9 ± 1.9% in [3] (Homo sapiens, MCF7, 48 h).
For `Cc1cc(C)c(C#N)c(OCC(=O)N2CCOCC2)n1` [Compound 12, 4,6-Dimethyl-2-(2-morpholino-2-oxoethoxy)nicotinonitrile], the tumor weight in assay [4] was 72.8 mg and 72.8 ± 1.74 mg. The tumor volume in assay [4] was 159.2 mm^3 and 159.2 ± 10.1 mm^3. In addition, in assay [4] (n = 6, TIR % = C – T/C × 100), the “tumor inhibition ratio (TIR %)” value was 42.1% and 42.1 ± 1.0%. The compound further gave an early apoptosis in [6] of 23.18%. Besides, in [6], the “increase of apoptosis versus untreated control” value was found to be 52.2 fold. In assay [6], this compound registered a late apoptosis of 10.25%. The compound also yielded a total apoptosis in assay [6] (untreated control 0.64%) of 33.43%. Besides, the IC50 was 14.3 ± 0.6 nM in assay [1]; 6600 nM in assay [2] (setting [12]); 5270 ± 200 nM in [2] (setting [13]); 52800 ± 2100 nM in [5]; 500 nM in [3] (setting [11]); 510 ± 20 nM in assay [3] (read-out: IC50 ± SD, MCF7, MCF7, MTT, 48 h, n = 3). In addition, in assay [1], the “% of kinase inhibition, PIM-1 kinase” value is reported as 97.5 ± 1.3%. The inhibition at 100 µM was 85.1 ± 2.1% in assay [2] (Homo sapiens, HepG2, 48 h) and 84.2 ± 2.6% in assay [3] (Homo sapiens, MCF7, 48 h). Moreover, the “S-phase cell population (%DIP S)” value in assay [7] is 36.02%. Besides, in assay [8], the autophagic cell death was 87.6 × 10^3 cells. In [9] (MCF-7, after 48 h of treatment, control 95.6%), this compound showed a wound closure of 71.8%. Besides, the “average L of migration” value in [9] (MCF-7, time 72 h) was 0.32 mm. For the same compound, the “% closure” value in assay [9] (MCF-7, time 72 h, Cont.MCF-7 95.55) is 71.85%. In addition, in assay [9] (MCF-7, time 72 h, total area 0.225), the migrated cell area is 0.161.
`Cc1cc(C)c(C#N)c(OCC(=O)N2CCCCC2)n1` [Compound 13, 4,6-Dimethyl-2-(2-oxo-2-(piperidin-1-yl)ethoxy)nicotinonitrile] registered an IC50 in [1] of 19.8 ± 1.1 nM. Further, the “% of kinase inhibition, PIM-1 kinase” value in [1] was 94.9 ± 2.9%. Further, the inhibition at 100 µM in [2] (Homo sapiens, HepG2, 48 h) is 56.4 ± 1.4%; in [3] (Homo sapiens, MCF7, 48 h), 64.6 ± 1.8%.
As to `CCOC(=O)CSc1nnc(COc2nc(C)cc(C)c2C#N)o1` [Compound 3, Ethyl 2-((5-(((3-Cyano-4,6-dimethylpyridin-2-yl)oxy)methyl)-1,3,4-oxadiazol-2-yl)thio)acetate], the inhibition at 100 µM in assay [2] (Homo sapiens, HepG2, 48 h) turned out to be 57.8 ± 1.9%; in [3] (Homo sapiens, MCF7, 48 h), 55.1 ± 2.1%.
In the same order, the values of `CC(=O)OC[C@H]1O[C@H](Sc2nnc(COc3nc(C)cc(C)c3C#N)o2)[C@H](OC(C)=O)[C@@H](OC(C)=O)[C@H]1OC(C)=O` [Compound 8, 2-((5-(2,3,4,6-Tetra-O-acetyl-α-D-galactopyranosylsulfanyl)-1,3,4-oxadiazol-2-yl)methoxy)-4,6-dimethylpyridine-3-carbonitrile] are 57.8 ± 1.6% and 59.8 ± 1.7%.
In the same order, the values of `Cc1cc(C)c(C#N)c(OCC(=O)NCc2ccccc2)n1` [Compound 14, N-Benzyl-2-((3-cyano-4,6-dimethylpyridin-2-yl)oxy)acetamide] are 35.5 ± 1.1% and 48.8 ± 1.2%.
Regarding `CS(=O)(=O)CCNCc1ccc(-c2ccc3ncnc(Nc4ccc(OCc5cccc(F)c5)c(Cl)c4)c3c2)o1` [lapatinib], the IC50 in [10] is 4690 nM.
On to `CCCCCSc1nnc(COc2nc(C)cc(C)c2C#N)o1` [Compound 6, 4,6-Dimethyl-2-((5-(pentylthio)-1,3,4-oxadiazol-2-yl)methoxy)nicotinonitrile], for which the figures for the IC50 in assay [1], in assay [2] (setting [12]) and in assay [2] (setting [13]) were 19.4 ± 0.7 nM, 5270 nM and 6640 ± 280 nM, respectively. In assay [1], the “% of kinase inhibition, PIM-1 kinase” value worked out at 94.3 ± 1.3%. Also, the inhibition at 100 µM came to 79.2 ± 2.2% in assay [2] (Homo sapiens, HepG2, 48 h) and 78.2 ± 2.2% in assay [3] (Homo sapiens, MCF7, 48 h).
Regarding `C=CCSc1nnc(COc2nc(C)cc(C)c2C#N)o1` [Compound 5, 2-((5-(Allylthio)-1,3,4-oxadiazol-2-yl)methoxy)-4,6-dimethylnicotinonitrile], the inhibition at 100 µM in assay [2] (Homo sapiens, HepG2, 48 h) worked out at 69 ± 2.1%; in assay [3] (Homo sapiens, MCF7, 48 h), 47 ± 1.4%.
In the same order, the values of `Cc1cc(C)c(C#N)c(OCc2nnc(SCc3ccccc3)o2)n1` [Compound 4, 2-((5-(Benzylthio)-1,3,4-oxadiazol-2-yl)methoxy)-4,6-dimethylnicotinonitrile] are 75.8 ± 2.3% and 72.1 ± 2.9%.
